The data set is described as follows: Toxicity liver stage against HepG2, at 10uM. Also on record: test concentration 10 uM, cell line HepG2-A16-CD81EGFP. To be noted: human, HepG2-A16-CD81EGFP cells; read-out: INHIBITION
Type of data set: cell-based. An outline of the steps:
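Uninfected HepG2-A16-CD81EGFP cells, 3 × 10^3 per well, 1536-well, plated on prespotted compound at 10 μM final, parasite-free screening media added to match infected plates; puromycin 10 μM positive, DMSO 0.5% negative; run in parallel with 48 h PbLuc assay at 37 °C, 5% CO2; viability by CellTiter-Glo luminescence, normalized to controls.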
As to `O=C(CCc1cc2n(n1)CCCN(CCc1ccccc1)C2)NC1CC1`, the cytotoxicity at 10 µM is 12%. As to `CCOc1ccc(S(=O)(=O)NCCCc2ccc(N(C)C)cc2)cc1F`, the cytotoxicity at 10 µM is -5.67%. `O=C(NCC(O)Cc1ccccc1)c1ccc2[nH]c(=O)[nH]c2c1` (centres undefined): the cytotoxicity at 10 µM was found to be 4.14%. With `COCCc1noc(CN(C)C(=O)C2COc3ccccc3C2)n1` (centres undefined), the cytotoxicity at 10 µM was found to be 8.63%.

As to `c1cnc(N2CCOCC3(CCN(c4cnccn4)CC3)C2)nc1`, the cytotoxicity at 10 µM is -103%. In the case of `COCCN1CCC(CNC(=O)C2(c3cccc(Cl)c3)CC2)C1` (centres undefined), the cytotoxicity at 10 µM is -6.63%.

Turning to `CN1C(=O)CCC12CCC(NCc1ccsc1)CC2` (centres undefined), the cytotoxicity at 10 µM is 3.56%. With `CC(C)c1nc2c(n1C)CCN(CC(=O)Nc1ccnn1C(C)C)C2` the figure was -1.3%; with `Cc1nc(C2CCN(S(=O)(=O)c3ccc4c(c3)CCO4)CC2)n[nH]1`, -8.91%.

Regarding `CCc1nc(CN(C)C(=O)c2cc(CN(CC)CC)c(CC)o2)no1`, the cytotoxicity at 10 µM is 0.9%. In the case of `CCCc1noc(C2CCN(S(=O)(=O)c3cccs3)CC2)n1`, the cytotoxicity at 10 µM was 1.5%. Take `CCCN(CC)c1ccc(C(=O)N2CCCC2c2cnn(C)c2)cn1` (centres undefined): the cytotoxicity at 10 µM was -6.75%.

Turning to `CC(C(=O)NCc1cccs1)N1CCN(Cc2nccn2C)CC1` (centres undefined), the cytotoxicity at 10 µM is -14.5%. With `Cn1cc(C2CCCN2C(=O)c2cn(-c3ccccc3)nn2)cn1` (centres undefined), the cytotoxicity at 10 µM was -24%. In the case of `COc1ccc(CNC(=O)NC2CCN(CC(F)F)CC2)cc1C`, the cytotoxicity at 10 µM amounted to 1.11%. For the molecule `O=C(Nc1cc(C2CCOCC2)[nH]n1)c1cscn1`, the cytotoxicity at 10 µM is -7.84%. As to `CC(=O)NCCNc1nc(-c2ccccn2)nc2c1c(C)nn2C`, the cytotoxicity at 10 µM was 2.72%. With `c1cnn(CC2CCCN2Cc2nc(C3CC3)no2)c1` (centres undefined) the figure was 1.61%.

Consider `Cc1ccc(CCCC(=O)N(C)CCN2CCOCC2)cc1`, for which the cytotoxicity at 10 µM was -2.75%. Consider `O=C(CCc1nc(Cl)n[nH]1)NC1CCCN(CC2CCCCC2)C1` (centres undefined), for which the cytotoxicity at 10 µM was -11.4%. As for `CSc1nc2cc(C)n(CC(=O)N3CCCC3)c2c(=O)n1CC(C)C`, the cytotoxicity at 10 µM was found to be 3.64%. With `CCCNCc1cn(C)nc1-c1cccnc1` the figure was 6.36%; with `O=C1OCCN1CCNC(=O)C1(N2CCCCC2)Cc2ccccc2C1`, -6.77%. Turning to `NC(=O)C(Nc1cccc(CO)c1)c1ccc(Br)cc1` (centres undefined), the cytotoxicity at 10 µM worked out at 9.17%. With `O=C1CCNc2ccc(F)cc2CN1Cc1ccco1`, the cytotoxicity at 10 µM was -1.36%. In the case of `CC(CC#N)N(C)Cc1ccc(F)cc1F` (centres undefined) it was 6.03%; in that of `CCn1cc(S(=O)(=O)N2CCN(C(=O)c3cc(Br)cs3)CC2)c(C)n1`, 2.73%. With `Fc1cnc(N2CCC3(CC2)CC(OCc2cccnc2)CO3)nc1` (centres undefined) the figure was 2.25%; with `c1cnnc(N2CCCC(NCc3nc(-c4cccs4)no3)C2)c1` (centres undefined), 15.8%; with `CCCC(=O)NC(Cc1ccc(C)cc1)c1ccccn1` (centres undefined), -2.25%. Regarding `O=S(=O)(C1CC1)N1CC[C@]2(C[C@H](OCC3CCOCC3)CO2)C1`, the cytotoxicity at 10 µM is 8.64%. Turning to `COCCC(=O)NCC(O)c1c(F)cccc1F` (centres undefined), the cytotoxicity at 10 µM was -2.38%. With `CCC[C@@H]1CN(Cc2cc(OC)c3c(c2)OCO3)C[C@H]1C(=O)O` the figure was -0.778%. For `Cc1nccn1C1CCCN(C(=O)c2cnn(C)c2C2CC2)C1` (centres undefined), the cytotoxicity at 10 µM is -5.92%.

With `COCCCN(CCOC)C(=O)Nc1ccccc1-n1cccn1`, the cytotoxicity at 10 µM was determined as 1.51%.

On to `CCc1cc(CN(C)C(=O)c2cnn[nH]2)on1`, for which the cytotoxicity at 10 µM is 7.48%.

As for `CNC(=O)[C@H]1CO[C@H]2CCN(Cc3ccc4ccccc4n3)C[C@H]2C1`, the cytotoxicity at 10 µM is 8.05%. Consider `CC(C(=O)Nc1ccc(N2CCCCC2)nc1)n1cncn1` (centres undefined), for which the cytotoxicity at 10 µM was -31.2%.

As to `O=C(N[C@@H]1CCCNC1)C1(Oc2ccc(Cl)cc2)CCNCC1`, the cytotoxicity at 10 µM is -4.73%. As for `CC(NC(=O)Cn1cccn1)c1cccnc1` (centres undefined), the cytotoxicity at 10 µM worked out at 15.9%. For `CC(C)c1ccc(-n2nnc(C(=O)O)c2-c2ccccn2)cc1`, the cytotoxicity at 10 µM is 9.18%. With `COc1ccc(C2CCN(Cc3cscn3)CC2)cc1`, the cytotoxicity at 10 µM is -0.243%. Take `CCCOc1cc(CNC(=O)Nc2cccnc2N2CCCC2)ccn1`: the cytotoxicity at 10 µM was -2.06%.

On to `Cc1ncc(-c2ccncc2)c(C2CCN(C(=O)c3ccco3)CC2)n1`, for which the cytotoxicity at 10 µM was determined as 4%. As to `CCN1C[C@@H]2CN(C(=O)c3ccsc3)C[C@@H]2C1=O`, the cytotoxicity at 10 µM was -6.57%. As for `COc1ccc(C2=CCN(C(=O)C3CCN(C)C(=O)C3)CC2)cc1` (centres undefined), the cytotoxicity at 10 µM is -9.09%. With `CN1CCN(CC(NCc2ccc(F)cc2)c2ccccc2)CC1` (centres undefined), the cytotoxicity at 10 µM was -15.7%.

Consider `CCn1ncc2[nH]c(-c3cc4c(cc3OC)OCO4)nc21`, for which the cytotoxicity at 10 µM was -2.99%. In the case of `N#CC1(C(=O)N2CCCN(c3nccs3)CC2)CCCC1` it was -11.1%; in that of `Cc1cccc(OC2CN(C(=O)C3CC(=O)N(C4CC4)C3)C2)c1` (centres undefined), -0.503%. Take `CC(C)n1cc(N2CC(C(=O)N3CCCC3)CC2=O)cn1` (centres undefined): the cytotoxicity at 10 µM is 3.79%. As for `N#CCc1ccc(OCC(=O)N2CCCC(n3cccn3)C2)cc1` (centres undefined), the cytotoxicity at 10 µM was -4%. With `Cc1ccc(NC(=O)NC(C)c2nc[nH]n2)s1` (centres undefined) the figure was -2.18%. For `O=C(c1cnccn1)N1CCCC2(CCN(Cc3ccsc3)C2)C1` (centres undefined), the cytotoxicity at 10 µM is -2.27%. Turning to `N#Cc1ccsc1NC(=O)CCN1CCn2c(nnc2C2CC2)C1`, the cytotoxicity at 10 µM was -5.65%.

`CC(C)(O)c1cc(CC2(NCC3CCCCC3)COC2)no1`: the cytotoxicity at 10 µM is 0.0962%. As for `Cc1ccc(CN2CC(C(=O)Nc3ccccc3)C3(CCOCC3)C2)o1` (centres undefined), the cytotoxicity at 10 µM worked out at 0.927%. As for `O=C(c1cc(Cl)ccc1OC1CCN(C2CCCC2)CC1)N1CC(O)C1`, the cytotoxicity at 10 µM is -16.2%.

With `Cc1nc(N2CCCC2)nc2c1CCN(C(=O)CN(C)C)CC2`, the cytotoxicity at 10 µM is -5.73%. Consider `c1cc(C2CCN(Cc3ccc4c(c3)OCO4)CC2)ccn1`, for which the cytotoxicity at 10 µM was -2.98%. In the case of `C[C@@H]1CN(C(=O)CCc2cnn(C)c2)CC[C@@]1(O)C1CCOCC1` it was -0.872%; in that of `CN(C(=O)COc1ccc(F)cc1)[C@@H]1CC[C@@H](n2ccnc2)[C@@H]1O`, -5.28%; in that of `Cc1ccoc1C(=O)N1CCC(n2cc(-c3ccsc3)nn2)CC1`, 5.02%. Turning to `COCc1nc(CN(CC(N)=O)C(C)C)cs1`, the cytotoxicity at 10 µM is -8.39%. Take `Cc1ccc(C2CSCCN2C(=O)c2cnsn2)o1` (centres undefined): the cytotoxicity at 10 µM was found to be 5.11%. Consider `COCCn1cc(C(=O)N2CCCC2c2cc(C)on2)c2ccccc21` (centres undefined), for which the cytotoxicity at 10 µM came to 6.35%. For the molecule `Cc1nccn1-c1ccc(=O)n(CCNC(=O)c2ccncc2)n1`, the cytotoxicity at 10 µM was -3.18%. In the case of `COc1cccc(-c2n[nH]c3c2CN(C(=O)c2ccncc2)CC3)c1` it was -5.55%; in that of `O=C(NCCCOC1CCCCC1)C1NCCc2[nH]cnc21` (centres undefined), 4.68%; in that of `Cc1cc(N(C)C)nc(C2COCCN2Cc2cscn2)n1` (centres undefined), -6.94%.

With `COc1nn(C)c2c1CCCN(C(=O)c1ccc3ccccc3n1)C2`, the cytotoxicity at 10 µM turned out to be 13.7%. As for `Cc1cc(CN(C)CCC(O)c2ccccc2)nn1C` (centres undefined), the cytotoxicity at 10 µM was -17.3%.

For the molecule `COC(=O)c1ccc(N2CCN(C(=O)c3cccnc3)C(C)C2)cc1` (centres undefined), the cytotoxicity at 10 µM turned out to be 4.54%. For the molecule `Cc1nc(CN2CCCC2Cn2cncn2)no1` (centres undefined), the cytotoxicity at 10 µM was -7.01%. With `CC(C(=O)N1CCCN(c2ccc(C#N)cc2)CC1)n1cccn1` (centres undefined) the figure was -3.02%. For `Cc1nc(NC(=O)OC(C)(C)C)sc1C(=O)O`, the cytotoxicity at 10 µM came to 7.89%.

Turning to `O=C(CCc1ccsc1)NCC1CCN(C2CC2)C1` (centres undefined), the cytotoxicity at 10 µM was determined as 2.63%. Consider `Cc1c(C(=O)O)cnn1-c1ccc(-c2nc(C(C)(C)C)no2)cn1`, for which the cytotoxicity at 10 µM worked out at 7.19%. `CCOCC(=O)N1Cc2[nH]nc(COCC3CC3)c2C1`: the cytotoxicity at 10 µM came out at 9.29%. Consider `CC(C)NC(=O)CN(C)C1CCN(c2ccc(C#N)cn2)CC1`, for which the cytotoxicity at 10 µM was -16.1%. Consider `O=C(c1ccco1)N1CCCC12CCN(c1ncccn1)CC2`, for which the cytotoxicity at 10 µM stood at 3.23%. For the molecule `Cc1ccc(C(CNC(=O)c2cc(CC(C)C)nn2C)N(C)C)cc1` (centres undefined), the cytotoxicity at 10 µM is -3.34%.

Take `CC(C)=CCN1C(=O)[C@@H]2CC[C@H]1CN(c1ncccn1)C2`: the cytotoxicity at 10 µM came out at 9.14%.

With `C[C@@H]1CN(C2CCCCC2)CC[C@@]1(O)C1CCOCC1`, the cytotoxicity at 10 µM is -7.58%. In the case of `CC(C)Oc1ncc(C(=O)N2CCCC(C(=O)O)C2)cc1Cl` (centres undefined) it was -6.94%; in that of `O=C(NC1CCCC1)c1cc(Cn2cnc3ccccc32)on1`, 4.51%. Turning to `Cc1ccc(C2(CN(C)Cc3snnc3C)CCNCC2)nc1`, the cytotoxicity at 10 µM was -0.355%. With `CSCc1ccc(N2CCC(C(O)Cc3ccccc3)CC2)nc1` (centres undefined) the figure was 2.45%; with `Cc1nc(CN2CCC(N(C)Cc3noc(C(C)C)n3)C2)cs1` (centres undefined), -14.1%; with `COc1cccc(CN2CCCCCC2c2cccs2)c1O` (centres undefined), 11.4%. In the case of `O=C(NCC(O)CO)Nc1cc(Br)ccc1F` (centres undefined) it was 1.69%; in that of `Cc1cc(C)c(CNc2cnc3ccccc3n2)c(=O)[nH]1`, 41.8%. With `O=C(C1CCC1)N1CCOc2cccc(F)c21` the figure was 0.877%.

On to `O=C(NCC1(O)CCSC1)c1ccoc1` (centres undefined), for which the cytotoxicity at 10 µM was -12.7%.

For the molecule `CC(=O)c1cc(CN2CCCC23CCN(c2ccccn2)CC3)cs1`, the cytotoxicity at 10 µM was -7.69%.

For the molecule `Cc1nc(C(=O)N2CCCCC2c2ccc(CN(C)C)cc2)c(C)o1` (centres undefined), the cytotoxicity at 10 µM is -2.32%. As for `CC(C)c1noc(CCC(=O)NC(C)c2nnc3n2CCCCC3)n1` (centres undefined), the cytotoxicity at 10 µM was -4.35%. With `COCc1noc(Cn2ccc3ccccc3c2=O)n1`, the cytotoxicity at 10 µM turned out to be 0.761%. With `CC(C)N(C)Cc1cnc2n1CCN(Cc1ccsc1)C2` the figure was 1.96%.

The record behind these values is ChEMBL document CHEMBL4513216, “Probing the Open Global Health Chemical Diversity Library for Multistage-Active Starting Points for Next-Generation Antimalarials” (ACS Infect Dis, 2020).
